Where a name gives a salt, the structure may show the parent alone. Where a SMILES comes first, the peptide text is derived from it. [ ]: non-standard residue; d: D form. AEEA = NCCOCCOCC(=O)O
Key:
MRSA (strain 33564) [1] = assay: Membrane depolarization, DiSC3; format: cell-based, methicillin-resistant Staphylococcus aureus; conditions: 30 min observation
How it was run: (§1)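 Cells grown in Mueller-Hinton broth to OD600 0.5, pelleted (3500 r/min, 5 min, 4°C), washed twice in 5 mM HEPES pH 7.4 with 20 mM glucose. Adjusted to OD600 0.05 and loaded 30 min at room temperature with DiSC₃(5) (2 µmol/L final). KCl added (100 mmol/L final). After baseline reading (ex 622/em 670 nm), test compound added at 1, 2, 4 or 8 µmol/L; read continuously for 30 min.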

MRSA (strain 33564) [2] = assay: Time-kill kinetics; format: cell-based, methicillin-resistant Staphylococcus aureus; conditions: 1×10^7 CFU/mL, RPMI 1640 + 10% FBS, 37°C
How it was run: (§2)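 Bacteria adjusted to 1×10^7 CFU/mL in RPMI 1640 with 10% FBS. Incubated at 37°C, 200 rpm. Sampled every 30 min from 0 to 360 min, serially diluted in saline, plated on Mueller-Hinton agar, counted after 24 h at 37°C. Plotted as log₁₀ CFU/mL versus time.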

[3] = system: K. pneumoniae (strain 9409); assay: Membrane depolarization, DiSC3; format: cell-based, Klebsiella pneumoniae; conditions: 30 min observation
How it was run: as §1

K. pneumoniae R62 = assay: Acute K. pneumoniae pulmonary infection model; format: in vivo, mouse (female CD-1)
bacterial DNA = assay: DNA interaction, gel electrophoresis; format: binding; conditions: Fig. S5
[4] = system: K. pneumoniae persister cells; assay: Anti-persister activity; format: cell-based, Klebsiella pneumoniae; conditions: 8× MIC, 1 h 37°C; persisters from colistin 50× MIC 6 h
How it was run: (§3)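 Exponential-phase cultures treated 6 h with 50× MIC colistin (K. pneumoniae) or vancomycin (MRSA). Survivors pelleted (4 000 r/min, 10 min, 4°C), washed twice in PBS and resuspended in Mueller-Hinton broth at about 1×10^7 CFU/mL. […] Serially diluted, plated on Mueller-Hinton agar, CFU counted.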

MRSA = assay: Agar spotting assay; format: cell-based, methicillin-resistant Staphylococcus aureus; conditions: bacterial spotting assay, Fig. 4B
[5] = system: RAW264.7 (murine macrophages); assay: Cytotoxicity, CCK-8; format: cell-based; conditions: nearly all concentrations (2.5-80 μmol/L), 24 h
K. pneumoniae 9409 = assay: Bacterial aggregation; format: cell-based, Klebsiella pneumoniae; conditions: 10 to 80 μmol/L, 4 h 37°C, PBS
[6] = system: K. pneumoniae strain 9409; assay: Membrane permeabilization, PI uptake; format: cell-based, Klebsiella pneumoniae; conditions: 0-32 μM, PI 10 μg/mL, 37°C 30 min
LPS = assay: BODIPY-TR-cadaverine displacement assay; format: binding; conditions: 0-64 μmol/L, LPS 50 μg/mL, 50 mmol/L Tris pH 7.4, 30 min 37°C
[7] = system: K. pneumoniae (strain 9409); assay: Salt sensitivity assay; format: cell-based, Klebsiella pneumoniae
How it was run: (§4)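 MICs determined in RPMI-1640 with 150 mM FeCl₃, CaCl₂, KCl, NaCl or MgCl₂ added; unsupplemented RPMI 1640 as control. Read after 18–24 h at 37°C. Three independent experiments, mean±SEM.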

MRSA 33564 [8] = assay: Bacterial aggregation; format: cell-based, methicillin-resistant Staphylococcus aureus; conditions: 10 to 80 μmol/L, 4 h 37°C, PBS
K. pneumoniae biofilm [9] = assay: Eradication of preformed biofilm, crystal violet; format: cell-based, Klebsiella pneumoniae; conditions: TRPY 8 µmol/L, 24 h on 24 h biofilm
How it was run: (§5)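 Biofilms formed with test compound present (inhibition) or pre-formed then treated (eradication). Stained with 0.1% crystal violet; biofilm quantified by absorbance at 600 nm against untreated control.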

[10] = system: K. pneumoniae (strain 9409); assay: Time-kill kinetics; format: cell-based, Klebsiella pneumoniae; conditions: TRPY 2 μmol/L; 1×10^7 CFU/mL, RPMI 1640 + 10% FBS, 37°C
How it was run: as §2

[11] = In vivo toxicity, 5 day intraperitoneal dosing; set-up: species or system mouse (female CD-1); conditions: for serum urea: n = 4; for aspartate aminotransferase (AST): serum day 5, n = 4; for alanine aminotransferase (ALT): serum day 5, n = 4, mean
How it was run: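 Test compound given intraperitoneally to mice over 5 days at 5 and 10 mg/kg; PBS control group. Serum ALT and AST measured in U/L.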

MRSA strain 33564 = assay: Membrane permeabilization, PI uptake; format: cell-based, methicillin-resistant Staphylococcus aureus; conditions: 0-32 μM, PI 10 μg/mL, 37°C 30 min
MRSA (strain 33564) [12] = assay: Salt sensitivity assay; format: cell-based, methicillin-resistant Staphylococcus aureus
How it was run: as §4

K. pneumoniae = assay: Agar spotting assay; format: cell-based, Klebsiella pneumoniae; conditions: bacterial spotting assay, Fig. 4B
MRSA 33564 [13] = assay: MRSA peritoneal infection model; format: in vivo, mouse (female CD-1); conditions: 10 mg/kg i.p.
How it was run: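 Female CD-1 mice (8–10 weeks) were challenged intraperitoneally with MRSA (1×10^8 CFU/mL). At 2 h post-infection they received 10 mg/kg test compound or PBS vehicle intraperitoneally (n=6 per group). Liver and kidneys were collected at 24 h post-infection and fixed in formalin. H&E-stained sections were compared with those from healthy, infected and vehicle-treated mice.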

[14] = system: HaCaT (human keratinocytes); assay: Cytotoxicity, CCK-8; format: cell-based; conditions: nearly all concentrations (2.5-80 μmol/L), 24 h
MRSA biofilm [15] = assay: Eradication of preformed biofilm, crystal violet; format: cell-based, methicillin-resistant Staphylococcus aureus; conditions: TRPY 8 µmol/L, 24 h on 24 h biofilm
How it was run: as §5

MRSA biofilm [16] = assay: Biofilm formation inhibition, crystal violet; format: cell-based, methicillin-resistant Staphylococcus aureus; conditions: TRPY 32 μmol/L, 24 h
How it was run: as §5

MRSA persister cells = assay: Anti-persister activity; format: cell-based, methicillin-resistant Staphylococcus aureus; conditions: 8 μmol/L, 1 h 37°C; persisters from vancomycin 50× MIC 6 h
How it was run: as §3

K. pneumoniae biofilm [17] = assay: Biofilm formation inhibition, crystal violet; format: cell-based, Klebsiella pneumoniae; conditions: TRPY 32 μmol/L, 24 h
How it was run: as §5

In vivo pharmacokinetics = assay: In vivo pharmacokinetics; set-up: species or system mouse (female CD-1)
How it was run: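 Plasma concentrations of test compound measured by HPLC over 8 h after dosing.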

Dynamic light scattering = format: physicochemical; conditions: DLS, 500 μg/mL in PBS pH 7.4, 25°C, triplicate
E. coli LPS = assay: LPS-induced endotoxemia model; format: in vivo, mouse (female CD-1); conditions: 10 mg/kg i.p. 1 h after LPS 10 mg/kg, blood 6 h after LPS, n = 5
How it was run: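 Female CD-1 mice (8–10 weeks) challenged intravenously with E. coli LPS 10 mg/kg. Test compound 10 mg/kg given intraperitoneally 1 h later (n=5); LPS-only controls. Blood drawn 6 h after LPS. Serum IL-6, MCP-1, TNF-α and IL-1β measured by ELISA. Mean±SEM; one-way ANOVA, Dunnett.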

[18] = system: HEK293 (human embryonic kidney cells); assay: Cytotoxicity, CCK-8; format: cell-based; conditions: nearly all concentrations (2.5-80 μmol/L), 24 h
[19] = system: MRSA-infected RAW264.7 macrophages; assay: Intracellular antibacterial activity; format: cell-based; conditions: vancomycin 20 μmol/L, 2 h; MOI 10:1
[20] = 2 mg/kg intranasal, 18 h post-treatment, n = 7
[21] = 150 mmol/L of each salt in RPMI-1640
[22] = 5 mg/kg i.p. once daily for 5 days
[23] = 10 mg/kg i.p. once daily for 5 days
[24] = 5 and 10 mg/kg i.p. for 5 days vs PBS
[25] = female, CD-1, mouse, plasma, iv, 5 mg/kg

## CNC(C)C1CCC(N)C(OC2C(N)CC(N)C(OC3OCC(C)(O)C(NC)C3O)C2O)O1 (stereo not shown) [Gentamicin, gentamicin sulfate]
MRSA (strain 33564) [1]
  DiSC3(5) fluorescence (membrane potential): maintained baseline fluorescence
MRSA (strain 33564) [2]; gentamicin 20 μmol/L
  time to eradicate all viable cells: over 360 min
[3]
  DiSC3(5) fluorescence (membrane potential): maintained baseline fluorescence

## CC[C@H](C)[C@H](NC(=O)[C@H](CCCCN)NC(=O)[C@H](Cc1c[nH]c2ccccc12)NC(=O)[C@H](Cc1c[nH]c2ccccc12)NC(=O)[C@H](CCCCN)NC(=O)[C@H](CCCCN)NC(=O)[C@H](CCCCN)NC(=O)[C@H](Cc1c[nH]c2ccccc12)NC(=O)[C@H](CCCCN)NC(=O)[C@H](CCCCN)NC(=O)[C@H](Cc1c[nH]c2ccccc12)NC(=O)[C@H](CCCCN)NC(=O)[C@H](CCCCN)NC(=O)[C@@H](NC(=O)[C@@H](NC(=O)[C@H](CCCCN)NC(=O)[C@@H](N)CCCNC(=N)N)[C@@H](C)CC)[C@@H](C)CC)C(=O)N[C@@H](Cc1c[nH]c2ccccc12)C(=O)N[C@@H](Cc1c[nH]c2ccccc12)C(=O)N[C@@H](CCCCN)C(=O)NCCOCCOCC(N)=O [TRPY] (H-RKIIKKWKKWKKKWWKIWWK[AEEA]-NH2; N-terminus and C-terminus assumed)
K. pneumoniae R62; 2 mg/kg intranasal
  lung histology (H&E): reduced inflammatory cell infiltration and preserved alveolar architecture
K. pneumoniae R62; 2 mg/kg intranasal 2 h post-infection, lungs 18 h post-treatment, n = 7
  reduction of pulmonary bacterial burden vs control: approximately 1 log
K. pneumoniae R62; [20]
  reduction in IL-1β vs control group: 42.8%
  reduction in IL-6 vs control group: 39.2%
  reduction in MCP-1 vs control group: 58.4%
  reduction in TNF-α vs control group: 34.7%
Bacterial DNA
  concentration inducing degradation or binding to bacterial DNA: ≥ 4 µmol/L
[4]
  persister CFU/mL after treatment: virtually undetectable levels
MRSA
  concentration giving complete growth inhibition: ≥ 1 µmol/L
[5]
  cell viability: over 80%
K. pneumoniae 9409
  bacterial aggregation: dose-dependent formation of visible precipitates
[6]
  PI uptake (cytoplasmic membrane disruption): concentration-dependent increase in PI fluorescence
MRSA (strain 33564) [2]; TRPY 2 μmol/L
  time to eradicate all viable cells: ≤ 60 min
LPS
  LPS binding (probe displacement): strong, concentration-dependent binding to LPS
[7]; [21]
  effect of KCl, NaCl, and CaCl2 on antimicrobial activity: minimal interference with antimicrobial activity
[7]; RPMI-1640 + 150 mmol/L FeCl3, 37°C 18-24 h, strain 9409
  MIC with FeCl3: approximately 2.0 μmol/L
[7]; RPMI-1640 + 150 mmol/L MgCl2, 37°C 18-24 h, strain 9409
  MIC with MgCl2: approximately 2.0 μmol/L
MRSA 33564 [8]
  bacterial aggregation: dose-dependent formation of visible precipitates
K. pneumoniae biofilm [9]
  reduction of preformed biofilm: over 40%
[10]
  time to eliminate all viable cells: ≤ 60 min
[11]; [22]
  serum urea: 11.2 ± 1.5 µmol/L
  aspartate aminotransferase (AST): 102.7±6.6 U/L
  alanine aminotransferase (ALT): 22.8±2.6 U/L
[11]; [23]
  serum urea: 12.1 ± 1.2 µmol/L
  aspartate aminotransferase (AST): 105.2±4.7 U/L
  alanine aminotransferase (ALT): 23.4±3.2 U/L
[11]; 5 and 10 mg/kg i.p. for 5 days
  kidney histopathology (H&E): normal glomerular and tubular architecture
  liver histopathology (H&E): no signs of necrosis, inflammation, or fatty degeneration
[11]; [24]
  alkaline phosphatases (ALP) levels: comparable across treatment groups
  body weight: no significant differences between the TRPY-treated and control groups
MRSA strain 33564
  PI uptake (cytoplasmic membrane disruption): concentration-dependent increase in PI fluorescence
MRSA (strain 33564) [12]; [21]
  effect of KCl, NaCl, and CaCl2 on antimicrobial activity: minimal interference with antimicrobial activity
MRSA (strain 33564) [12]; RPMI-1640 + 150 mmol/L FeCl3, 37°C 18-24 h, strain 33564
  MIC with FeCl3: approximately 2.0 μmol/L
MRSA (strain 33564) [12]; RPMI-1640 + 150 mmol/L MgCl2, 37°C 18-24 h, strain 33564
  MIC with MgCl2: approximately 2.0 μmol/L
K. pneumoniae
  concentration giving complete growth inhibition: ≥ 1 µmol/L
MRSA 33564 [13]
  liver and kidney histopathology in infected mice: maintained normal tissue architecture in the liver and kidneys
[14]
  cell viability: over 80%
MRSA biofilm [15]
  reduction of preformed biofilm: over 40%
MRSA biofilm [16]
  reduction of biofilm formation compared to control: approximately 95%
MRSA persister cells
  persister cells after treatment: complete eradication
K. pneumoniae biofilm [17]
  reduction of biofilm formation compared to control: approximately 95%
In vivo pharmacokinetics; [25]
  level at 0.25 h: ~15000 ng/mL
  level at 2 h: < 1000 ng/mL
  level at 8 h: ~120 ng/mL
In vivo pharmacokinetics; single i.v. 5 mg/kg, 8 h
  elimination profile: biphasic elimination profile
Dynamic light scattering
  nanoparticle average size: approximately 160 nm
E. coli LPS
  reduction of serum IL-1β relative to LPS-only controls: 52.3%
  reduction of serum IL-6 relative to LPS-only controls: 42.3%
  reduction of serum MCP-1 relative to LPS-only controls: 46.6%
  reduction of serum TNF-α relative to LPS-only controls: 39.5%
[18]
  cell viability: over 80%

## CN[C@H](CC(C)C)C(=O)N[C@H]1C(=O)N[C@@H](CC(N)=O)C(=O)N[C@H]2C(=O)N[C@H]3C(=O)N[C@H](C(=O)N[C@H](C(=O)O)c4cc(O)cc(O)c4-c4cc3ccc4O)[C@H](O)c3ccc(c(Cl)c3)Oc3cc2cc(c3O[C@@H]2O[C@H](CO)[C@@H](O)[C@H](O)[C@H]2O[C@H]2C[C@](C)(N)[C@H](O)[C@H](C)O2)Oc2ccc(cc2Cl)[C@H]1O [Vancomycin, vancomycin sulfate]
[19]
  intracellular bacterial burden: approximately 1.5×10^5 CFU/mL
